These results are taken from PMC4361481 (Journal of Biomolecular Screening, 2015).

The structures appear in SMILES notation.

In assay [1] the test system is H3K27me3. The assay is described as follows: H3K27me3 HCA assay, MDA-MB-231 cells, 384-well format. The class given is cell-based. Conditions: MDA-MB-231, 3 days. In short, it runs like this: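 MDA-MB-231 cells were plated in 384-well plates 24 h before compound, diluted in medium from a 10 mM DMSO stock (final DMSO ≤0.6%). Treatment was 3 µM over a time course or a concentration series for 3 days, at 37 °C, 5% CO2. H3K27me3 immunofluorescence used PFA fixation and Triton permeabilization, primary antibody 16 h at 4 °C, plus Hoechst. Confocal imaging averaged about 1500–2000 nuclei; triplicates, % of DMSO control.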

In the next assay the test system is MDA-MB-231 cells. The assay is described as follows: Number of analyzed nuclei. The class given is cell-based. Conditions: MDA-MB-231, 3 days, maximal effect, concentration not given. In short, it runs like this: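 Proliferation was read from the same 3-day high-content assay in 384-well plates at 37 °C, 5% CO2. Nuclei were counted in the Hoechst (4 µg/mL) DNA channel. Segmentation used a gray-level threshold and minimum/maximum nuclear diameter set on DMSO-treated controls, which excluded debris. Total nuclei per well served as cell number and were expressed as % of DMSO control, in triplicate.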

Assay [2] has as its system H3K27me3. To be noted: mutant EZH2-bearing lymphoma cells; cited from earlier work.

On to `Nc1nccc2c1ncn2C1C=C(CO)C(O)C1O` (stereo not shown) [DZNep, 3-deazaneplanocin A], for which the “global H3K27me3 level at maximum reduction, % of DMSO control” value in the assay on H3K27me3 [1] amounted to 65%. For the same compound, in the assay with MDA-MB-231 cells, the “cell number, % of DMSO control” value is on record as 45%.

With `Cc1cc(C)c(CNC(=O)c2cc(-c3ccc(CN4CCOCC4)cc3)cc3c2cnn3C2CCCC2)c(=O)[nH]1` [EPZ005687], in the assay on H3K27me3 [2], the “time at which loss of H3K27me3 was apparent” value is listed as 24 h and the “time required for full effects on H3K27me3” value is on record as “up to 5 days”.
